# Screens (PubChem)
# NR2E3 ag-1 = NR2E3 agonists in two-hybrid cells, primary screen, cell-based, luminescence, CHO-S, Gal4-NCOR/VP16-NR2E3. luciferase. inhibition of corepressor binding, % at 3.98 µM. 0.35% of 360,000 active. AID 602229, 2012;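 active means inhibition above the mean of all tested compounds plus 3 SD, cut at about 70% in these data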;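 further: higher means lower luciferase signal from less NR2E3 corepressor binding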
# SMARCA2 act = SMARCA2 (BRM) function activators, primary screen, cell-based, luminescence, high throughput. 1% of 370,000 active. MG213 cells, MMTV-luciferase reporter, dexamethasone, overnight. AID 652017, 2013. activation, % at 9.1 µM; in the data active means activation above about 7.8%
# GalR3 antagonist = GalR3 antagonists in HEK293 cells, primary screen, cell-based, fluorescence readout; 0.44% of 360,000 active; HEK293 GalR3-CNG cAMP membrane potential fluorescence; galR3 body fused to GalR1 C-terminus; inhibition, % at 3 µM; Galanin receptor type 3 (Homo sapiens), O60755;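 active means inhibition above the screen-wide average plus 3 SD, cut at about 13% in these data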;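 further: forskolin and galanin both at EC90 stimulate the cells; cAMP rise reported by CNG channel membrane potential dye signal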
# Target sequence (O60755 1-299 limits assumed): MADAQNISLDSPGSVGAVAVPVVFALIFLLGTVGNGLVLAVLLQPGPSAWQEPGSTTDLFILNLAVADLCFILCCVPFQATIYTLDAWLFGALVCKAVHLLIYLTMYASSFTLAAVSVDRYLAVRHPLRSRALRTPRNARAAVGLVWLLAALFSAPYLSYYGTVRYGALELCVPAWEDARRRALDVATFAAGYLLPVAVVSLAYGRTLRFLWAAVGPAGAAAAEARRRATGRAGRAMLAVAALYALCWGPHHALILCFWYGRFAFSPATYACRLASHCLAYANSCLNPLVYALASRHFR
# NR2F2 inh = NR2F2 transcriptional activity inhibitors, primary screen, cell-based, luciferase reporter, HEK293T, luminescence; 0.7% of 370,000 active; inhibition, % at 8.6 µM; HEK293T NGFI-A luciferase reporter; AID 686940, 2013;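 active means inhibition above a per-plate cutoff, mean inhibition of test wells between control levels plus 3 SD, cut at about 38% in these data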;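 further: cells cotransfected with COUP-TFII expression vector driving the NGFI-A reporter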
# NR2E3 ag-2 = inhibitors of NR2E3-RetCOR corepressor binding, primary screen, NR2E3 agonist project, biochemical, TR-FRET, GST-NR2E3, biotin-RetCOR. AID 2300, 2010. 1536-well. 0.12% of 320,000 active. inhibition of corepressor binding, % at 4.78 µM. Photoreceptor-specific nuclear receptor (Homo sapiens), Q9Y5X4;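 active means percent inhibition above the cutoff of mean plus 3 SD of all tested compounds, set per screening campaign, cut at about 20% in these data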
#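 System: GST-NR2E3 and biotin-RetCOR proteins; probe or stimulus: 7 nM biotin-RetCOR; doses: compound at 4.8 µM, single dose; schedule: Compound–protein incubation for 5 h at 4 °C; detection: time-resolved FRET; read-out: percent inhibition; controls: biotin wells as high control, 0.6% DMSO wells as low control; format: 1536-well plates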
# VP16 Luc counter = Gal4-VP16 luciferase reporter inhibitors, counter-screen for COUP-TFII antagonist project, cell-based, luminescence, HEK293; inhibition, % at 8.5 µM; shares compounds with NR2F2 inh; 25% of 2,500 active; AID 687007, 2013; in the data active means inhibition above about 13%
# COUP-TFII conf = NR2F2 transcriptional activity inhibitors, confirmation, cell-based, luciferase reporter, HEK293, triplicate; inhibition, % at 8.5 µM; HEK293 NGFI-A luciferase reporter, luminescence; 45% of 2,500 active; shares compounds with NR2F2 inh;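 active means mean inhibition over three repeats above a set limit taken from the earlier primary screen, cut at about 38% in these data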
# A number is an active result; i = inactive; nt = no result shown; ! = not active in a repeat. Compounds with a hit are over-represented: about 2.2% of the library has one in this group of screens.
SMILES,NR2E3 ag-1,SMARCA2 act,GalR3 antagonist,NR2F2 inh,NR2E3 ag-2,VP16 Luc counter,COUP-TFII conf
Cc1cccc(NC(=O)C2CCCN(c3nnc(-n4cccc4)s3)C2)c1C (stereo not drawn),nt,i,nt,i,nt,nt,nt
O=C(C1CCC1)N1CCc2cc(S(=O)(=O)N3CCCC3)ccc21,nt,i,nt,i,nt,nt,nt
COc1cc(CC(=O)Nc2cccc(S(=O)(=O)N(C)c3ccccc3)c2)cc(OC)c1OC,i,i,i,39.3,nt,i,i
COc1ccccc1NS(=O)(=O)c1ccc2oc(SCC(C)=O)nc2c1,i,i,i,i,i,nt,nt
Cn1c(=O)oc2cc(S(=O)(=O)NCc3ccncc3)ccc21,i,i,i,43.7,i,i,i
Cn1cnc([N+](=O)[O-])c1Sc1nnc(-c2ccccc2)c(-c2ccccc2)n1,nt,i,i,i,nt,nt,nt
C=CCN(C(=O)[C@@H](CCCC)[C@@H](O)c1ccc(C(C)=O)cc1)c1ccccc1,nt,i,nt,i,nt,nt,nt
Cc1ccc(NC(=O)c2ccc(Nc3c([N+](=O)[O-])cc([N+](=O)[O-])cc3[N+](=O)[O-])cc2)cc1,i,i,i,70,i,i,47
COc1ccc(CNCC#Cc2ccccc2)c(OC)c1,nt,i,nt,i,nt,nt,nt
COc1ccccc1N(/N=C1\Sc2ccccc2C1=O)C(C)=O,i,i,i,39,i,i,i
C=C(C)/C=C1/C(Cc2ccccc2)N(CC2CC2)C(=N)N1C(=O)OCc1ccccc1 (stereo not drawn),nt,i,nt,i,nt,nt,nt
COC(=O)c1ccc(Cn2ccc3ccc(-c4ccc5ccn(Cc6ccc(C(=O)OC)cc6)c5c4)cc32)cc1,nt,i,nt,i,nt,nt,nt
O=C(O)c1ccccc1C(=O)Nc1ccc(Oc2ccc3ccccc3c2)cc1,i,i,i,65.8,i,i,i
O=C(COc1ccc(Cl)cc1)Nc1ccc(N2CCN(C(=O)c3ccco3)CC2)cc1,i,i,i,52.1,i,i,i
COc1ccc(-n2c(SCC(=O)Nc3ccc4c(c3)OCCO4)nnc2-c2ccccc2)cc1,nt,i,nt,i,nt,nt,nt
COc1ccc(C(C)c2cn(C)c3ccccc23)cc1 (stereo not drawn),nt,i,nt,i,nt,nt,nt
COc1cccc2oc3cc(C#CC4(O)CCCCC4)ccc3c(=O)c12,i,i,i,i,i,nt,nt
CCN1CCN(C(=O)c2cc(COc3ccc4ncccc4c3)on2)CC1,i,i,i,37.8,i,i,i
COc1ccc(OCC(=O)Nc2ccc(N3CCN(C(=O)c4ccco4)CC3)cc2)cc1,i,i,i,i,i,nt,nt
OCC1(Cc2ccccc2)CCN(Cc2cnc(-c3ccc(Cl)cc3)nc2)CC1,i,i,i,43,i,i,i
CCCC(=O)N1CCCC(c2cc(C(=O)Nc3ccccc3)no2)C1 (stereo not drawn),i,i,i,44,nt,i,i
COc1cccc(CN(C)CC(=O)Nc2cccc(S(=O)(=O)N(C)c3ccccc3)c2)c1OC,i,i,i,i,nt,nt,nt
Cc1ccc(-n2[nH]c(=O)c(-c3ccccn3)c2C)cc1,i,i,i,44,i,i,i
O=C(Nc1ccccc1C(F)(F)F)OC1CCC12CCC(c1ccccc1)CC2 (stereo not drawn),nt,i,nt,i,nt,nt,nt
COC(=O)[C@]12C[C@H](CC(=O)N3CCN(C(=O)c4ccco4)CC3)C(=O)N(Cc3cccc4ccccc34)C1=C[C@H](C(C)C)O[C@@H]2C1CC1,nt,i,nt,i,nt,nt,nt
SMILES,NR2E3 ag-1,SMARCA2 act,GalR3 antagonist,NR2F2 inh,NR2E3 ag-2,VP16 Luc counter,COUP-TFII conf
COCCNc1nc(N)c([N+](=O)[O-])c(NC2CCCCC2)n1,i,i,i,i,i,nt,nt
CCN(C(=O)c1cnc(N2CCN(c3ncccn3)CC2)c2ccccc12)c1cccc(Cl)c1,i,i,i,50,i,i,i
CCOC(=O)N1CCN(C(=O)CSc2ccc(-c3ccc(OC)c(OC)c3)nn2)CC1,i,i,i,i,i,nt,nt
Cc1ccc(C(=O)CN2C(=O)c3ccccc3S2(=O)=O)cc1,i,i,i,74,i,77,91
N=c1ccn(Cc2ccc(Cl)c(Cl)c2)cc1,i,i,i,49,i,i,i
CS(=O)(=O)N(CC(=O)N1CCN(Cc2ccc3c(c2)OCO3)CC1)Cc1ccc(Cl)cc1,i,i,i,40,i,i,i
O=C(CN1C(=O)c2ccccc2S1(=O)=O)c1ccccc1Cl,i,i,i,63,i,i,i
Cc1cccc(Cn2c(NCCO)nc3c2c(=O)n(C)c(=O)n3C)c1,i,i,i,52,i,i,i
COc1ccc(OC)c(CN2C(=O)CCCCC2(C)c2nnnn2C2CCCC2)c1 (stereo not drawn),nt,i,nt,i,nt,nt,nt
NC(=S)N/N=C1\CCSc2ccc(Cl)cc21,i,i,i,37,i,i,i
O=C(NC1=N[C@@]2(C=C3CCCCC3n3c(=O)n(-c4ccccc4)c(=O)n32)CN1Cc1ccccc1)c1ccccc1 (stereo partly drawn),nt,i,nt,i,nt,nt,nt
CCc1ccc(NC(=O)C2CCCN(S(=O)(=O)c3ccc4c(c3)CC(C)N4C(C)=O)C2)cc1 (stereo not drawn),i,i,i,i,i,nt,nt
CCOC(=O)Cn1cc(CN2C(C(=O)OC)CN(Cc3ccc(Cl)cc3)CCS2(=O)=O)nn1 (stereo not drawn),nt,i,nt,i,nt,nt,nt
COc1cccc(NC(=O)Nc2nc(-c3ccc(OC)c(OC)c3)cs2)c1,i,i,i,73.1,i,72.2,100.4
COc1ccc(-c2c[n+](CC(=O)OC3CC(C)CCC3C(C)C)c3n2CCC3)cc1 (stereo not drawn),i,i,i,64,i,i,i
Cc1cccc(CS(=O)(=O)c2ncc(Cl)c(C(=O)Nc3nnc(C(C)C)s3)n2)c1,i,nt,nt,nt,i,nt,nt
COC(=O)[C@H](CC(C)C)N(CCCc1cn(CC2CCCCC2)nn1)S(=O)(=O)c1ccccc1Br,nt,i,nt,i,nt,nt,nt
Cc1ccc(C(=O)Nc2cc(C(C)C)c(O)c(C(C)C)c2)cc1,i,i,i,46,i,i,i
COCCNc1nc(NCc2ccc(C(C)C)cc2)c2sccc2n1,i,i,i,38,nt,i,i
Cc1ccc(-c2nn3c(C)nnc3s2)cc1NC(=O)c1ccc(-c2cccc(Cl)c2)o1,i,i,i,56.0!,nt,i,i
Cc1cc(C)nc(NC(N)=NCCc2c[nH]c3ccccc23)n1,i,i,i,40,i,i,i
